Article PMC9476207 (ACS Omega, 2022)

Key:
Experiment in all cases: NCI-60 single-dose antiproliferative screen
Format in all cases: cell-based
UO-31 = details: Homo sapiens, UO-31, 48 h, read-out: growth percent
Summary of the method: (§1)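 Cells grown in RPMI 1640 with 5% FBS and 2 mM L-glutamine, plated and held 24 h at 37 °C; time-zero plates TCA-fixed. DMSO stocks were diluted in gentamicin-containing medium to a final 10^-5 M, with a DMSO-only control. Exposure 48 h, 5% CO2. Adherent cells TCA-fixed 1 h at 4 °C, stained with 0.4% SRB, solubilised in 10 mM Trizma base, read at 515 nm. Growth percent derived from ODtzero, ODtest and ODctrl.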

MDA-MB-435 = details: Homo sapiens, MDA-MB-435, 48 h, read-out: growth percent
Summary of the method: (§2)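 NCI-60 protocol. Lines were grown in RPMI 1640 with 5% FBS and 2 mM L-glutamine, plated and incubated 24 h at 37 °C; time-zero plates were TCA-fixed. The test compound was dissolved in DMSO, diluted in medium with 50 μg/mL gentamicin and given once at a final 10^-5 M (DMSO control) for 48 h. Cells were fixed with cold TCA (1 h, 4 °C) and stained with 0.4% SRB in 1% acetic acid for 10 min. Dye was dissolved in 10 mM Trizma base and read at 515 nm. Growth percent was calculated from time-zero, test and control ODs.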

M14 = details: Homo sapiens, M14, 48 h, read-out: growth percent
Summary of the method: as §2

TK-10 = details: Homo sapiens, TK-10, 48 h, read-out: growth percent
Summary of the method: as §1

UACC-62 = details: Homo sapiens, UACC-62, 48 h, read-out: growth percent
Summary of the method: as §1

RXF 393 = details: Homo sapiens, RXF 393, 48 h, read-out: growth percent
Summary of the method: as §2

RPMI-8226 = details: Homo sapiens, RPMI-8226, 48 h, read-out: growth percent
Summary of the method: as §2

BT-549 = details: Homo sapiens, BT-549, 48 h, read-out: growth percent
Summary of the method: as §2

OVCAR-3 = details: Homo sapiens, OVCAR-3, 48 h, read-out: growth percent
Summary of the method: as §2

SK-MEL-5 = details: Homo sapiens, SK-MEL-5, 48 h, read-out: growth percent
Summary of the method: as §1

NCI-H460 = details: Homo sapiens, NCI-H460, 48 h, read-out: growth percent
Summary of the method: as §2

HT29 = details: Homo sapiens, HT-29, 48 h, read-out: growth percent
Summary of the method: as §2

OVCAR-4 = details: Homo sapiens, OVCAR-4, 48 h, read-out: growth percent
Summary of the method: as §2

SNB-75 = details: Homo sapiens, SNB-75, 48 h, read-out: growth percent
Summary of the method: as §1

LOX IMVI = details: Homo sapiens, 48 h, read-out: growth percent
Summary of the method: as §2

MCF-7 = details: Homo sapiens, MCF7, 48 h, read-out: growth percent
Summary of the method: as §2

UACC-257 = details: Homo sapiens, UACC-257, 48 h, read-out: growth percent
Summary of the method: as §1

HCT-15 = details: Homo sapiens, HCT-15, 48 h, read-out: growth percent
Summary of the method: as §2

KM12 = details: Homo sapiens, KM12, 48 h, read-out: growth percent
Summary of the method: as §2

SW-620 = details: Homo sapiens, SW-620, 48 h, read-out: growth percent
Summary of the method: as §1

HOP-92 = details: Homo sapiens, HOP-92, 48 h, read-out: growth percent
Summary of the method: as §2

COLO205 = details: Homo sapiens, COLO 205, 48 h, read-out: growth percent
Summary of the method: as §2

CCRF-CEM = details: Homo sapiens, 48 h, read-out: growth percent
Summary of the method: as §2

SF-268 = details: Homo sapiens, SF-268, 48 h, read-out: growth percent
Summary of the method: as §2

SF-539 = details: Homo sapiens, SF-539, 48 h, read-out: growth percent
Summary of the method: as §1

NCI-H322M = details: Homo sapiens, 48 h, read-out: growth percent
Summary of the method: as §2

SK-MEL-2 = details: Homo sapiens, SK-MEL-2, 48 h, read-out: growth percent
Summary of the method: as §1

NCI-H226 = details: Homo sapiens, NCI-H226, 48 h, read-out: growth percent
Summary of the method: as §2

U251 = details: Homo sapiens, U-251, 48 h, read-out: growth percent
Summary of the method: as §1

SN12C = details: Homo sapiens, 48 h, read-out: growth percent
Summary of the method: as §1

DU-145 = details: Homo sapiens, DU-145, 48 h, read-out: growth percent
Summary of the method: as §2

OVCAR-8 = details: Homo sapiens, OVCAR-8, 48 h, read-out: growth percent
Summary of the method: as §2

IGROV1 = details: Homo sapiens, IGROV-1, 48 h, read-out: growth percent
Summary of the method: as §2

NCI-H23 = details: Homo sapiens, NCI-H23, 48 h, read-out: growth percent
Summary of the method: as §2

CAKI-1 = details: Homo sapiens, CAKI-1, 48 h, read-out: growth percent
Summary of the method: as §2

SMILES | activity at 10 µM (UO-31) [%] | activity at 10 µM (MDA-MB-435) [%] | activity at 10 µM (M14) [%] | activity at 10 µM (TK-10) [%] | activity at 10 µM (UACC-62) [%] | activity at 10 µM (RXF 393) [%] | activity at 10 µM (RPMI-8226) [%] | activity at 10 µM (BT-549) [%] | activity at 10 µM (OVCAR-3) [%] | activity at 10 µM (SK-MEL-5) [%] | activity at 10 µM (NCI-H460) [%] | activity at 10 µM (HT29) [%] | activity at 10 µM (OVCAR-4) [%] | activity at 10 µM (SNB-75) [%] | activity at 10 µM (LOX IMVI) [%] | activity at 10 µM (MCF-7) [%] | activity at 10 µM (UACC-257) [%] | activity at 10 µM (HCT-15) [%] | activity at 10 µM (KM12) [%] | activity at 10 µM (SW-620) [%] | further results
COc1cc(CNC(=O)CCCC/C=C/C(C)C)ccc1OCc1cn(-c2ccc(Br)cc2)nn1 [14k, (E)-N-(4-((1-(4-Bromophenyl)-1H-1,2,3-triazol-4-yl)methoxy)-3-methoxybenzyl)-8-methylnon-6-enamide] | 67.9 | 107 | 90.2 | 118 | 63 | 105 | 57.4 | 88.1 | 100 | 72 | 72.1 | 98.1 | 89.2 | 90.9 | 83.7 | 76.2 | 90.5 | 94 | 94.3 | 94.7 | activity at 10 µM (HOP-92): 68.8%; activity at 10 µM (COLO205): 103%; activity at 10 µM (CCRF-CEM): 94.2%; activity at 10 µM (SF-268): 78.9%; activity at 10 µM (SF-539): 92.4%; activity at 10 µM (NCI-H322M): 90.6%; activity at 10 µM (SK-MEL-2): 95.2%; activity at 10 µM (NCI-H226): 86.3%; activity at 10 µM (U251): 75.5%; activity at 10 µM (SN12C): 83%; activity at 10 µM (DU-145): 98.8%; activity at 10 µM (OVCAR-8): 79.6%; activity at 10 µM (IGROV1): 72.7%; activity at 10 µM (NCI-H23): 70.2%; activity at 10 µM (CAKI-1): 74.3%
COc1cc(CNC(=O)CCCC/C=C/C(C)C)ccc1OCc1cn(-c2ccc(C#N)cc2)nn1 [14j, (E)-N-(4-((1-(4-Cyanophenyl)-1H-1,2,3-triazol-4-yl)methoxy)-3-methoxybenzyl)-8-methylnon-6-enamide] | 112 | 108 | 95.3 | 91.8 | 81.8 | 90.8 | 65.4 | 91.2 | 109 | 87 | 93 | 95.6 | 94.9 | 94.2 | 78.2 | 103 | 94.3 | 83.5 | 91.5 | 98 | activity at 10 µM (HOP-92): 80.5%; activity at 10 µM (COLO205): 117%; activity at 10 µM (CCRF-CEM): 86.2%; activity at 10 µM (SF-268): 90.9%; activity at 10 µM (SF-539): 94.5%; activity at 10 µM (NCI-H322M): 95.3%; activity at 10 µM (SK-MEL-2): 98.4%; activity at 10 µM (NCI-H226): 100%; activity at 10 µM (U251): 91.2%; activity at 10 µM (SN12C): 98.3%; activity at 10 µM (DU-145): 44.4%; activity at 10 µM (OVCAR-8): 63.3%; activity at 10 µM (IGROV1): 100%; activity at 10 µM (NCI-H23): 72.1%; activity at 10 µM (CAKI-1): 74.6%
COc1cc(CNC(=O)CCCC/C=C/C(C)C)ccc1OCc1cn(-c2ccccc2F)nn1 [14i, (E)-N-(4-((1-(2-Fluorophenyl)-1H-1,2,3-triazol-4-yl)methoxy)-3-methoxybenzyl)-8-methylnon-6-enamide] | 77.1 | 101 | 96.8 | 111 | 76.2 | 103 | 81.3 | 89.2 | 97.5 | 91.5 | 104 | 107 | 84.2 | 88.1 | 87.1 | 97.1 | 95 | 96 | 98.9 | 98.1 | activity at 10 µM (HOP-92): 78.7%; activity at 10 µM (COLO205): 116%; activity at 10 µM (CCRF-CEM): 88.6%; activity at 10 µM (SF-268): 95%; activity at 10 µM (SF-539): 105%; activity at 10 µM (NCI-H322M): 90.2%; activity at 10 µM (SK-MEL-2): 106%; activity at 10 µM (NCI-H226): 81.3%; activity at 10 µM (U251): 93.1%; activity at 10 µM (SN12C): 92.7%; activity at 10 µM (DU-145): 106%; activity at 10 µM (OVCAR-8): 94.5%; activity at 10 µM (IGROV1): 101%; activity at 10 µM (NCI-H23): 95.3%; activity at 10 µM (CAKI-1): 90.6%
COc1cc(CNC(=O)CCCC/C=C/C(C)C)ccc1OCc1cn(-c2ccccc2OC)nn1 [14l, (E)-N-(3-Methoxy-4-((1-(2-methoxyphenyl)-1H-1,2,3-triazol-4-yl)methoxy)benzyl)-8-methylnon-6-enamide] | 105 | 110 | 96.7 | 90.2 | 75.1 | 101 | 71.2 | 93.1 | 103 | 83.9 | 104 | 98.7 | 100 | 103 | 86.1 | 98.2 | 85.2 | 106 | 98.2 | 97 | activity at 10 µM (HOP-92): 72.1%; activity at 10 µM (COLO205): 117%; activity at 10 µM (CCRF-CEM): 83.7%; activity at 10 µM (SF-268): 92.6%; activity at 10 µM (SF-539): 106%; activity at 10 µM (NCI-H322M): 92.2%; activity at 10 µM (SK-MEL-2): 89.8%; activity at 10 µM (NCI-H226): 80.5%; activity at 10 µM (U251): 90.2%; activity at 10 µM (SN12C): 98%; activity at 10 µM (DU-145): 83.1%; activity at 10 µM (OVCAR-8): 82.2%; activity at 10 µM (IGROV1): 104%; activity at 10 µM (NCI-H23): 96%; activity at 10 µM (CAKI-1): 79.9%
